Drawing on ChEMBL document CHEMBL3580606, “One-pot reaction to obtain N,N'-disubstituted guanidines of pyrazolo[4,3-e][1,2,4]triazolo[1,5-c]pyrimidine scaffold as human A3 adenosine receptor antagonists” (J Med Chem, 2015), this text covers inhibition, Ki and Kb for 14 compounds.

In experiment [1] the target is T1, Adenosine receptor A1 (Homo sapiens) (UniProt P30542).
T1 sequence (whole entry): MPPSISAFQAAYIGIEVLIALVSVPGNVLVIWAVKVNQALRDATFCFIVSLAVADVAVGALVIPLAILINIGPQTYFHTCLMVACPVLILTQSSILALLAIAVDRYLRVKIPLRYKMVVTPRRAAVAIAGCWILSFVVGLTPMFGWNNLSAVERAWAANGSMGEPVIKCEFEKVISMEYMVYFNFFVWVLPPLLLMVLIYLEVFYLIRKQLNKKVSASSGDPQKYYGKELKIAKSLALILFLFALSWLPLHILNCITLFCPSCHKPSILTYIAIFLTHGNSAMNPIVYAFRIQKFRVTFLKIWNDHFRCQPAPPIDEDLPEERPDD
Nature of the experiment: (§1) Displacement of [3H]-DPCPX from human adenosine A1 receptor expressed in CHO cell membranes after 120 mins by scintillation counting analysis. Set-up: concentration or dose not given beside the values. In outline: (§2)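 Membranes from transfected CHO cells in 50 mM Tris HCl pH 7.4 at 50 µg protein/assay, pretreated with adenosine deaminase 2 IU/ml. [3H]DPCPX 1 nM against 6-8 antagonist concentrations, 120 min at 25 °C. Non-specific binding defined with 1 µM DPCPX. GF/B filtration, then scintillation counting. Ki by Cheng-Prusoff, n=3-6, mean ± SEM.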

Experiment [2] concerns the target T2, Adenosine receptor A1 (Homo sapiens, UniProt P30542).
T2 sequence (P30542 whole entry): T1 sequence (whole entry)
The experiment is described as §1. In outline:
as §2

The target of experiment [3] is Adenosine receptor A2a (Homo sapiens, UniProt P29274). In words: Displacement of [3H]-ZM241385 from human adenosine A2A receptor expressed in CHO cell membranes after 60 mins by scintillation counting analysis. A digest of the protocol:
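Membranes from transfected CHO cells in 50 mM Tris HCl, 10 mM MgCl2, pH 7.4, at 50 µg protein/assay. [3H]ZM241385 2 nM with 6-8 competitor concentrations, 60 min at 4 °C. Non-specific binding defined with 1 µM ZM241385. Filtered on GF/B, bound radioactivity counted. Ki via Cheng-Prusoff, n=3-6, mean ± SEM.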
On the technique in general: Loss of bound radioactivity is the signal in a displacement assay; it reports binding, not function.

The target of experiment [4] is T3, Adenosine receptor A3 (Homo sapiens, UniProt P0DMS8).
T3 sequence (P0DMS8 whole entry): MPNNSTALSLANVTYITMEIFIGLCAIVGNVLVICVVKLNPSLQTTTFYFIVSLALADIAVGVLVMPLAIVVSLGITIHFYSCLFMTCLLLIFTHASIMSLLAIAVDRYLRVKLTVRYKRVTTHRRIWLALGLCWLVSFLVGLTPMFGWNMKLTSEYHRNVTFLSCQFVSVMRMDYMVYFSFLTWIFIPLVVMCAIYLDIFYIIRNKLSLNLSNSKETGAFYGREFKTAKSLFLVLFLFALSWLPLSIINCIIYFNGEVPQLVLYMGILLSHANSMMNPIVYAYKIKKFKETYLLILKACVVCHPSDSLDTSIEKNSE
In words: (§3) Displacement of [3H]-MRE3008F20 from human adenosine A3 receptor expressed in CHO cell membranes after 120 mins by scintillation counting analysis. A digest of the protocol: (§4)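 Membranes from transfected CHO cells in 50 mM Tris HCl, 10 mM MgCl2, 1 mM EDTA, pH 7.4, at 50 µg protein/assay. [3H]MRE3008F20 1 nM with 6-8 ligand concentrations, 120 min at 4 °C. Non-specific binding defined with 1 µM MRE3008F20. GF/B filtration, then scintillation counting. Ki by Cheng-Prusoff, n=3-6, mean ± SEM.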

Experiment [5] addresses T4, Adenosine receptor A3 (Homo sapiens) (UniProt P0DMS8).
T4 sequence (whole entry): T3 sequence (P0DMS8 whole entry)
In words: Antagonist activity at human adenosine A3 receptor expressed in CHO cells assessed as inhibition of Cl-IB-MECA-mediated suppression of forskolin-induced cyclic-AMP accumulation by scintillation counting analysis in presence of [3H]-cyclic AMP. Type of experiment: cell-based. A digest of the protocol:
(§5)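 Preincubated at 37 °C. A2B: antagonism of NECA (100 nM)-stimulated cAMP. A3: forskolin 1 µM plus Cl-IB-MECA (100 nM). Stopped with cold 6% TCA, then ether-extracted. cAMP measured by competition protein binding with [3H]cAMP. KB derived by modified Cheng-Prusoff (Leff and Dougall), mean ± SEM.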

The target of experiment [6] is T5, Adenosine receptor A2b (Homo sapiens) (UniProt P29275).
T5 sequence (whole entry): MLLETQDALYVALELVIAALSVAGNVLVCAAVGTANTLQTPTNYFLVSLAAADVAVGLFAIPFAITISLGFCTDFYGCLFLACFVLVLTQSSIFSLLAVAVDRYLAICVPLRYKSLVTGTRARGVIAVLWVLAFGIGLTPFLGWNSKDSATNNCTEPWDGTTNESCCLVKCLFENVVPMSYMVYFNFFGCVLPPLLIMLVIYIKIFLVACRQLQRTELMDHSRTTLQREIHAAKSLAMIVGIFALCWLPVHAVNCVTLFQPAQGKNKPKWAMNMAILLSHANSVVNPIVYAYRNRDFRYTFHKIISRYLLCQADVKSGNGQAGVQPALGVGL
In words: Antagonist activity at human adenosine A2B receptor expressed in CHO cells assessed as inhibition of NECA-stimulated cyclic AMP production by scintillation counting analysis in presence of [3H]-cyclic AMP. As to conditions: for inhibition: concentration not given here. Set-up: inhibition: concentration or dose not given beside the values. Type of experiment: cell-based. A digest of the protocol:
as §5

The target in experiment [7] is T4, Adenosine receptor A3 (Homo sapiens). The experiment is described as §3. In outline:
as §4

Each structure is given as a SMILES string.

Sequence of Adenosine receptor A2a (P29274 whole entry): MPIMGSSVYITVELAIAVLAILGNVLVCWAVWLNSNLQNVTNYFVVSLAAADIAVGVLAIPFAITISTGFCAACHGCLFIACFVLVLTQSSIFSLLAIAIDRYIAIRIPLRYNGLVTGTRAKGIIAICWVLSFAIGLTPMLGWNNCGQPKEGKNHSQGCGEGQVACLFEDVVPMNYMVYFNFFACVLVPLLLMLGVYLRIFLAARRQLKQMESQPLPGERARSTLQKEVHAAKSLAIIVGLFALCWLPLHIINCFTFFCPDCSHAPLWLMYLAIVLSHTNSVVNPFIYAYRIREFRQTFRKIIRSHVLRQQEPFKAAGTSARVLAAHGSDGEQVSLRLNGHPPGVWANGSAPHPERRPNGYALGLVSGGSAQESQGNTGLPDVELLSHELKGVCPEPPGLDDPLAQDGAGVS

What is called inhibition is the percentage by which the read-out fell short of the control. In general, Ki refers to a measure of affinity in units of concentration, obtained from inhibition or displacement. As usually defined, the Kb is the affinity of an antagonist, worked out from how it opposes an agonist. Turning to `Cc1ccc(NC(=Nc2nc3nn(C)cc3c3nc(-c4ccco4)nn23)Nc2ccc(C)cc2)cc1`, the inhibition in experiment [1] was 6%; in experiment [3] it was 1%; in experiment [6] it was 3%. In addition, the Ki in experiment [2] was greater than 1000 nM; in experiment [3], greater than 1000 nM; in experiment [4], 63 nM. The figures for the Kb in experiment [5] and in experiment [6] were 57 nM and greater than 1000 nM, respectively.

For `Cn1cc2c(nc(N=C(Nc3ccccc3)Nc3ccccc3)n3nc(-c4ccco4)nc23)n1`, the inhibition amounted to 10% in experiment [1], 2% in experiment [3] and 1% in experiment [6]. Moreover, the Ki is greater than 1000 nM in experiment [2], greater than 1000 nM in experiment [3] and 79 nM in experiment [4]. The Kb in experiment [5] was 67 nM; in experiment [6], greater than 1000 nM.

Turning to `Cn1cc2c(nc(N=C(Nc3ccc(C#N)cc3)Nc3ccc(C#N)cc3)n3nc(-c4ccco4)nc23)n1`, the inhibition in experiment [1], in experiment [3] and in experiment [6] was 1% in each case. Further, the Ki in experiment [2] was greater than 1000 nM; in experiment [3], greater than 1000 nM; in experiment [4], 30 nM. In addition, the Kb was 33 nM in experiment [5] and greater than 1000 nM in experiment [6].

Consider `Cn1cc2c(nc(N=C(Nc3ccc(F)cc3)Nc3ccc(F)cc3)n3nc(-c4ccco4)nc23)n1`, for which the figures for the inhibition in experiment [1], in experiment [3] and in experiment [6] were 1%, 16% and 1%, respectively. The Ki in experiment [2] is greater than 1000 nM; in experiment [3] it was greater than 1000 nM; in experiment [4] it was 122 nM. For the same compound, the Kb in experiment [5] is 129 nM; in experiment [6], greater than 1000 nM.

Take `Cn1cc2c(nc(N=C(Nc3cccc(Cl)c3)Nc3cccc(Cl)c3)n3nc(-c4ccco4)nc23)n1`: the inhibition in experiment [1] was found to be 17%; in experiment [3], 1%; in experiment [6] it was 1%. Also, the Ki is greater than 1000 nM in experiment [2], greater than 1000 nM in experiment [3] and 89 nM in experiment [4]. The Kb was 74 nM in experiment [5] and greater than 1000 nM in experiment [6].

In the case of `CCN/C(=N\c1nc2nn(C)cc2c2nc(-c3ccco3)nn12)NCCCN(C)C`, the inhibition is 22% in experiment [1]; 3% in experiment [3]; 19% in experiment [7]; 3% in experiment [5] (concentration not given here); 1% in experiment [6]. Besides, the Ki in experiment [2], in experiment [3] and in experiment [4] was greater than 1000 nM throughout. Also, the antagonist equilibrium constant (Kb) in experiment [5] and in experiment [6] was greater than 1000 nM each time.

In the case of `Cn1cc2c(nc(N=C(Nc3ccc(Br)cc3)Nc3ccc(Br)cc3)n3nc(-c4ccco4)nc23)n1`, the results for the inhibition in experiment [1], in experiment [3] and in experiment [6] were 1%, 10% and 1%, respectively. Further, the inhibition constant (Ki) is greater than 1000 nM in experiment [2], greater than 1000 nM in experiment [3] and 345 nM in experiment [4]. For the same compound, the antagonist equilibrium constant (Kb) is 362 nM in experiment [5] and greater than 1000 nM in experiment [6].

Take `COc1ccc(NC(=Nc2nc3nn(C)cc3c3nc(-c4ccco4)nn23)Nc2ccc(OC)cc2)cc1`: the values for the inhibition in experiment [1], in experiment [3] and in experiment [6] were 7%, 1% and 4%, respectively. Moreover, the inhibitory constant (Ki) is greater than 1000 nM in experiment [2], greater than 1000 nM in experiment [3] and 42 nM in experiment [4]. In addition, the antagonist dissociation constant (Kb) in experiment [5] is 42 nM; in experiment [6], greater than 1000 nM.

`Cn1cc2c(nc(N=C(Nc3ccc([N+](=O)[O-])cc3)Nc3ccc([N+](=O)[O-])cc3)n3nc(-c4ccco4)nc23)n1`: the inhibition in experiment [1], in experiment [3] and in experiment [6] was 1% in each case. Further, the Ki in experiment [2] was greater than 1000 nM; in experiment [3] it was greater than 1000 nM; in experiment [4], 18 nM. Besides, the antagonist dissociation constant (Kb) is 13 nM in experiment [5] and greater than 1000 nM in experiment [6].

As for `Cn1cc2c(nc(N=C(NC3CCCCC3)NC3CCCCC3)n3nc(-c4ccco4)nc23)n1`, the inhibition in experiment [1] was found to be 25%; in experiment [3], 3%; in experiment [6], 4%. The Ki in experiment [2] was greater than 1000 nM; in experiment [3] it was greater than 1000 nM; in experiment [4] it was 29 nM. In addition, the figures for the Kb in experiment [5] and in experiment [6] were 32 nM and greater than 1000 nM, respectively.

For the compound `Cn1cc2c(nc(N=C(Nc3ccc(Cl)cc3)Nc3ccc(Cl)cc3)n3nc(-c4ccco4)nc23)n1`, the inhibition in experiment [1] was 8%; in experiment [3] it was 11%; in experiment [6], 2%. For the same compound, the Ki is greater than 1000 nM in experiment [2], greater than 1000 nM in experiment [3] and 71 nM in experiment [4]. Moreover, the figures for the antagonist dissociation constant (Kb) in experiment [5] and in experiment [6] were 63 nM and greater than 1000 nM, respectively.

In the case of `Cn1cc2c(nc(N=C(Nc3cccc(C(F)(F)F)c3)Nc3cccc(C(F)(F)F)c3)n3nc(-c4ccco4)nc23)n1`, the figures for the inhibition in experiment [1], in experiment [3] and in experiment [6] were 3%, 1% and 2%, respectively. In addition, the Ki in experiment [2] is greater than 1000 nM; in experiment [3], greater than 1000 nM; in experiment [4] it was 520 nM. Besides, the antagonist dissociation constant (Kb) is 537 nM in experiment [5] and greater than 1000 nM in experiment [6].

Turning to `COc1cccc(NC(=Nc2nc3nn(C)cc3c3nc(-c4ccco4)nn23)Nc2cccc(OC)c2)c1`, the inhibition in experiment [1] came to 1%; in experiment [3] it was 18%; in experiment [6], 1%. Further, the Ki in experiment [2] is greater than 1000 nM; in experiment [3], greater than 1000 nM; in experiment [4] it was 155 nM. The antagonist dissociation constant (Kb) in experiment [5] was 141 nM; in experiment [6] it was greater than 1000 nM.

Take `CC(C)NC(=Nc1nc2nn(C)cc2c2nc(-c3ccco3)nn12)NC(C)C`: the inhibition in experiment [1] was 4%; in experiment [3], 1%; in experiment [6], 3%. In addition, the Ki in experiment [2] is greater than 1000 nM; in experiment [3] it was greater than 1000 nM; in experiment [4], 33 nM. Besides, the antagonist equilibrium constant (Kb) in experiment [5] was 36 nM; in experiment [6], greater than 1000 nM.
